Experimental data published in ChEMBL document CHEMBL1147132, “Structure-activity relationship studies of gonadotropin-releasing hormone antagonists containing S-aryl/alkyl norcysteines and their oxidized derivatives” (J Med Chem, 2007).
Converted amounts (≈) assume the structure as drawn. Starred links: 1 amine or outer side, 2 acyl side, 3 side chain; linkers in the order of their positions; H or OH if unused. Non-standard residues stand in square brackets, D forms with d. Residues, ends and D or L forms follow the SMILES beside them. Phe(4-NH(5-NH2triazol-3-yl)) = Nc1nc(Nc2ccc(C[C@H](N)C(=O)O)cc2)n[nH]1; X1 = Nc1nc(Nc2ccc(C[C@@H](N[*:1])C(=O)[*:2])cc2)n[nH]1; dPhe(4-Cl) = N[C@H](Cc1ccc(Cl)cc1)C(=O)O; d2Nal = N[C@H](Cc1ccc2ccccc2c1)C(=O)O; Lys(iPr) = CC(C)NCCCC[C@H](N)C(=O)O; d3Pal = N[C@H](Cc1cccnc1)C(=O)O

How the values were obtained:
[1] = Solubility in 5% mannitol; format: physicochemical
[2] = biological target: T1, Gonadotropin-releasing hormone receptor (Rattus norvegicus, UniProt P30969); experiment: Antagonist activity at rat GnRHR expressed in HEK293 cells assessed as inhibition of GnRH-induced luciferase response by reporter gene assay; format: functional, cell-based
T1 sequence (P30969 whole entry): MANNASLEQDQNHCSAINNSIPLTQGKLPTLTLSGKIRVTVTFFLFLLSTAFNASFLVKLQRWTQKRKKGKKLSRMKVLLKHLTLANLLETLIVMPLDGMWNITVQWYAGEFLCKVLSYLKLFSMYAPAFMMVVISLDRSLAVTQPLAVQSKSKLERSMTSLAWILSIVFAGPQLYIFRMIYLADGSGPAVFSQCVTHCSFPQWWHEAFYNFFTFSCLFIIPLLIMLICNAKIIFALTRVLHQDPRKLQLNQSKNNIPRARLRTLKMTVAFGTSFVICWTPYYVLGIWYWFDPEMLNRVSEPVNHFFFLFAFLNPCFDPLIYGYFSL
Procedure, shortened: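 Rat GnRHR stably expressed in HEK293 cells, transiently transfected with an NFAT-responsive luciferase reporter, plated after 16 h and assayed next day. Compound in 1% DMSO was given 10 min before 1 nM GnRH (final), ≥5 h at 37 °C, then luminescence. Duplicates at 11 half-log concentrations. IC50 by four-parameter logistic fit, geometric mean of ≥2 experiments.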

Rattus norvegicus [3] = experiment: Inhibition of plasma testosterone levels in Sprague-Dawley rat at 19.6 uM, sc by enzyme-linked immunosorbent assay; format: functional
Procedure, shortened: (§1)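 Intact adult male Sprague-Dawley rats (275–310 g, 3 per group) received subcutaneous mini-pumps for seven days. Solutions were in 1:3 DMSO/water: 19.6 μM (~0.66 nM/day/kg), or 9.8 μM (~0.33 nM/day/kg). Sham-operated controls. Plasma was sampled on days 3–7 and testosterone measured by ELISA. Values are means of days 4–7.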

Rattus norvegicus [4] = experiment: Inhibition of plasma testosterone levels in Sprague-Dawley rat at 9.8 uM, sc by enzyme-linked immunosorbent assay; format: functional; procedure, shortened: as §1
[5] = Ratio of IC50 for rat GnRHR to IC50 for human GnRHR in HEK293 cells; format: functional
[6] = biological target: T2, Gonadotropin-releasing hormone receptor (Homo sapiens, UniProt P30968); experiment: Antagonist activity at human GnRHR expressed in HEK293 cells assessed as inhibition of GnRH-induced luciferase response by reporter gene assay; format: functional, cell-based
T2 sequence (P30968 whole entry): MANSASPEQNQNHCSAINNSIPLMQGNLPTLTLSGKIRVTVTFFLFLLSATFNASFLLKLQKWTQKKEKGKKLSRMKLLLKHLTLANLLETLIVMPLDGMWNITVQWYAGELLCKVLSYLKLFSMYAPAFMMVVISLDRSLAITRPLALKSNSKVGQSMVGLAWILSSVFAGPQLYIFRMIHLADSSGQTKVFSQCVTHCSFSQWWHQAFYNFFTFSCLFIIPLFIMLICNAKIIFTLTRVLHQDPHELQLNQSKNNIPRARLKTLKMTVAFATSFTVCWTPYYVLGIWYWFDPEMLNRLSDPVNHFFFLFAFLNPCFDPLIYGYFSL
Procedure, shortened: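 HEK293 cells stably expressing cloned human GnRHR and an LH alpha-subunit-promoter luciferase reporter, plated overnight. Compound in 1% DMSO was added 10 min before GnRH (1 nM final), then ≥5 h at 37 °C, 5% CO2, then luminescence. 11 half-log concentrations in duplicate. IC50 from four-parameter logistic fit, reported as geometric mean of ≥2 experiments.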

[7] = biological target: T3, Gonadotropin-releasing hormone receptor (Homo sapiens) (UniProt P30968); experiment: Antagonist activity at human GnRHR expressed in COS7 cells assessed as inhibition of GnRH-stimulated inositol phosphate production after 2 hrs; format: functional, cell-based; conditions: COS-7, filed as antagonist
T3 sequence (whole entry): T2 sequence (P30968 whole entry)
Procedure, shortened: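 COS-7 cells transiently transfected with WT hGnRH-R cDNA, labelled 18 h at 37 °C with 4 μCi/mL [3H]myo-inositol in inositol-free DMEM. Cells were washed in medium with 5 mM LiCl, then co-incubated 2 h at 37 °C with 10−8 M GnRH plus analogue at 10−8 to 10−5 M. IP was measured by Dowex anion-exchange and scintillation counting. Triplicate, repeated three or more times.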

Row | SMILES | solubility [1] | IC50 [2] | Plasma testosterone level (Rattus norvegicus [3]) | Activity (Rattus norvegicus [4]) | Ratio IC50 [5] | IC50 [6] | Activity [7]
1 | CC(=O)N[C@H](Cc1ccc2ccccc2c1)C(=O)N[C@H](Cc1ccc(Cl)cc1)C(=O)N[C@H](Cc1cccnc1)C(=O)N[C@@H](CO)C(=O)N[C@@H](Cc1ccc(Nc2n[nH]c(N)n2)cc1)C(=O)N[C@H](Cc1ccc(Nc2n[nH]c(N)n2)cc1)C(=O)N[C@@H](CC(C)C)C(=O)N[C@@H](CCCCNC(C)C)C(=O)N1CCC[C@H]1C(=O)N[C@H](C)C(N)=O.CC(=O)O [PRAZARELIX ACETATE] (Ac-[d2Nal][dPhe(4-Cl)][d3Pal]S[Phe(4-NH(5-NH2triazol-3-yl))][X1]L[Lys(iPr)]P[dA]-NH2) | 50 mg/mL | 1.4 nM (antagonist) | 0.32 ng/mL | 1.39 ng/mL | 1.03 | 1.36 nM (antagonist) | 
2 | CC(=O)Nc1ccc(C[C@H](NC(=O)[C@H](CO)NC(=O)[C@@H](Cc2cccnc2)NC(=O)[C@@H](Cc2ccc(Cl)cc2)NC(=O)[C@H](NC(C)=O)Sc2ccc3ccccc3c2)C(=O)N[C@H](Cc2ccc(NC(C)=O)cc2)C(=O)N[C@@H](CC(C)C)C(=O)N[C@@H](CCCCNC(C)C)C(=O)N2CCC[C@H]2C(=O)N[C@H](C)C(N)=O)cc1 | 50 mg/mL (≈ 32.2 mM) | 4.4 nM (antagonist) | 1.03 ng/mL |  | 6.03 | 0.73 nM (antagonist) | Antagonist
3 | CS[C@@H](NC(=O)[C@@H]1CCCN1C(=O)[C@H](CCCCNC(C)C)NC(=O)[C@H](CC(C)C)NC(=O)[C@@H](Cc1ccc(NC(C)=O)cc1)NC(=O)[C@H](Cc1ccc(NC(C)=O)cc1)NC(=O)[C@H](CO)NC(=O)[C@@H](Cc1cccnc1)NC(=O)[C@@H](Cc1ccc(Cl)cc1)NC(=O)[C@@H](Cc1ccc2ccccc2c1)NC(C)=O)C(N)=O | 50 mg/mL (≈ 31.9 mM) | 1.7 nM (antagonist) | 1.97 ng/mL |  | 2.83 | 0.6 nM (antagonist) | Antagonist
4 | CC(=O)Nc1ccc(C[C@H](NC(=O)[C@H](CO)NC(=O)[C@@H](Cc2cccnc2)NC(=O)[C@@H](Cc2ccc(Cl)cc2)NC(=O)[C@@H](Cc2ccc3ccccc3c2)NC(C)=O)C(=O)N[C@H](Cc2ccc(NC(C)=O)cc2)C(=O)N[C@@H](SC(C)C)C(=O)N[C@@H](CCCCNC(C)C)C(=O)N2CCC[C@H]2C(=O)N[C@H](C)C(N)=O)cc1 | 50 mg/mL (≈ 32.2 mM) | 2.5 nM (antagonist) | 1.59 ng/mL |  | 8.07 | 0.31 nM (antagonist) | Antagonist
5 | CC(=O)Nc1ccc(C[C@H](NC(=O)[C@H](CO)NC(=O)[C@@H](Cc2cccnc2)NC(=O)[C@@H](Cc2ccc(Cl)cc2)NC(=O)[C@@H](Cc2ccc3ccccc3c2)NC(C)=O)C(=O)N[C@H](Cc2ccc(NC(C)=O)cc2)C(=O)N[C@@H](CC(C)C)C(=O)N[C@@H](CCCCNC(C)C)C(=O)N2CCC[C@H]2C(=O)N[C@H](C)C(N)=O)cc1 [ACYLINE] | 50 mg/mL (≈ 32.6 mM) | 1.5 nM (antagonist) | 0.69 ng/mL |  | 2.89 | 0.52 nM (antagonist) | Antagonist
